Source: ChEMBL document CHEMBL1153170, “Novel imidazolopyrimidines as dual PI3-Kinase/mTOR inhibitors” (Bioorg Med Chem Lett, 2010)
Activity calls are given as the source filed them. The calls are words filed in the database; no cut-off is given here.

Legend:
[1] = biological target: T1, Phosphatidylinositol 4,5-bisphosphate 3-kinase catalytic subunit alpha isoform (Homo sapiens, UniProt P42336); test: Inhibition of PI3Kalpha
[2] = biological target: Phosphatidylinositol 4,5-bisphosphate 3-kinase catalytic subunit gamma isoform (Homo sapiens, UniProt P48736); test: Inhibition of PI3Kgamma
[3] = biological target: Serine/threonine-protein kinase mTOR (Homo sapiens, UniProt P42345); test: Inhibition of mTOR
[4] = Growth inhibition of human PC3MM2 cells after 72 hrs by celltiter assay; format: functional, cell-based; settings: PC3MM2, 72 h
Outline: (§1)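 Cells from ATCC, maintained at 37 °C, 5% CO2 in growth medium with 10% fetal calf serum plus penicillin/streptomycin. Seeding density set per line's growth characteristics; 96-well format. Viable cells quantified by CellTiter 96 aqueous non-radioactive colorimetric proliferation assay after 72 h compound exposure.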

MDA-MB-361 = test: Growth inhibition of human MDA-MB-361 cells after 72 hrs by celltiter assay; format: functional, cell-based; settings: MDA-MB-361, 72 h; outline: as §1
[5] = biological target: T1, Phosphatidylinositol 4,5-bisphosphate 3-kinase catalytic subunit alpha isoform; test: Inhibition of PI3Kalpha in human MDA-MB-361 cells assessed as reduction of phosphorylated Akt (T308) level after 4 hrs by Western blotting; format: cell-based
Outline: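 Cells seeded 24 h before 4 h compound exposure in complete growth medium, washed with cold PBS, lysed in Tris-HCl pH 7.5/NaCl/EDTA/EGTA/Triton buffer with phosphatase and protease inhibitors. Lysates resolved by SDS-PAGE, blotted to nitrocellulose, probed for phospho-Akt T308, total Akt, actin; HRP secondary, chemiluminescent detection.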

[6] = biological target: T1, Phosphatidylinositol 4,5-bisphosphate 3-kinase catalytic subunit alpha isoform; settings: MDA-MB-361, 10 to 30 uM

Sequence of Phosphatidylinositol 4,5-bisphosphate 3-kinase catalytic subunit gamma isoform (P48736 whole entry, canonical isoform): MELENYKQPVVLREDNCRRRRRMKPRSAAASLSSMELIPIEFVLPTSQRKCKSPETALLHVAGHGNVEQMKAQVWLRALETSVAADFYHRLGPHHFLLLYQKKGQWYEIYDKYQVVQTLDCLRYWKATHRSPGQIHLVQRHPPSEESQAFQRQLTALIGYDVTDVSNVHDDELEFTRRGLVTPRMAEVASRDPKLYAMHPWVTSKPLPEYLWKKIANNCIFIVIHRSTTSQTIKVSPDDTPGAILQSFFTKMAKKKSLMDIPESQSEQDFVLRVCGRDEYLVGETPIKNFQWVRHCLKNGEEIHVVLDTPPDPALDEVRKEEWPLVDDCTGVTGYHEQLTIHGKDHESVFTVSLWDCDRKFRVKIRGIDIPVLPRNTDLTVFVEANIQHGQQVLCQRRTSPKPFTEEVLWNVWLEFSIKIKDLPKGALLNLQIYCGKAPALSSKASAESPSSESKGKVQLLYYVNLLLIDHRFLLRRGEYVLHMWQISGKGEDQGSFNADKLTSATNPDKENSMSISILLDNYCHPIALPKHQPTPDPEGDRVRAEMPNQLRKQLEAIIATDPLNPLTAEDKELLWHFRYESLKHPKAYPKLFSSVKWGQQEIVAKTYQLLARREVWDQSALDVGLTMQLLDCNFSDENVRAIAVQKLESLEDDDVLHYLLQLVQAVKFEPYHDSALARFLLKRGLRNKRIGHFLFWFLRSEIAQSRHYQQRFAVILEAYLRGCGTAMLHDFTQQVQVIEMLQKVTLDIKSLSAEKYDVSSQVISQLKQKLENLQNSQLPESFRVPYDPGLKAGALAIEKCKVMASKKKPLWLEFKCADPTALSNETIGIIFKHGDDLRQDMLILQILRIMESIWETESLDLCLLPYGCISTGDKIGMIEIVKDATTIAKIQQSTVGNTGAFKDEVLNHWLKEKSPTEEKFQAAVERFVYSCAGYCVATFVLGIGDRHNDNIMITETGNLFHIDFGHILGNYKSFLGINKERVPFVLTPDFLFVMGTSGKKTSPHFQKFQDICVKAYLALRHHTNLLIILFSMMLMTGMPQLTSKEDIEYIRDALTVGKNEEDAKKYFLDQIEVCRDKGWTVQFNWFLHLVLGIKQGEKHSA
T1 sequence (P42336 whole entry, canonical isoform): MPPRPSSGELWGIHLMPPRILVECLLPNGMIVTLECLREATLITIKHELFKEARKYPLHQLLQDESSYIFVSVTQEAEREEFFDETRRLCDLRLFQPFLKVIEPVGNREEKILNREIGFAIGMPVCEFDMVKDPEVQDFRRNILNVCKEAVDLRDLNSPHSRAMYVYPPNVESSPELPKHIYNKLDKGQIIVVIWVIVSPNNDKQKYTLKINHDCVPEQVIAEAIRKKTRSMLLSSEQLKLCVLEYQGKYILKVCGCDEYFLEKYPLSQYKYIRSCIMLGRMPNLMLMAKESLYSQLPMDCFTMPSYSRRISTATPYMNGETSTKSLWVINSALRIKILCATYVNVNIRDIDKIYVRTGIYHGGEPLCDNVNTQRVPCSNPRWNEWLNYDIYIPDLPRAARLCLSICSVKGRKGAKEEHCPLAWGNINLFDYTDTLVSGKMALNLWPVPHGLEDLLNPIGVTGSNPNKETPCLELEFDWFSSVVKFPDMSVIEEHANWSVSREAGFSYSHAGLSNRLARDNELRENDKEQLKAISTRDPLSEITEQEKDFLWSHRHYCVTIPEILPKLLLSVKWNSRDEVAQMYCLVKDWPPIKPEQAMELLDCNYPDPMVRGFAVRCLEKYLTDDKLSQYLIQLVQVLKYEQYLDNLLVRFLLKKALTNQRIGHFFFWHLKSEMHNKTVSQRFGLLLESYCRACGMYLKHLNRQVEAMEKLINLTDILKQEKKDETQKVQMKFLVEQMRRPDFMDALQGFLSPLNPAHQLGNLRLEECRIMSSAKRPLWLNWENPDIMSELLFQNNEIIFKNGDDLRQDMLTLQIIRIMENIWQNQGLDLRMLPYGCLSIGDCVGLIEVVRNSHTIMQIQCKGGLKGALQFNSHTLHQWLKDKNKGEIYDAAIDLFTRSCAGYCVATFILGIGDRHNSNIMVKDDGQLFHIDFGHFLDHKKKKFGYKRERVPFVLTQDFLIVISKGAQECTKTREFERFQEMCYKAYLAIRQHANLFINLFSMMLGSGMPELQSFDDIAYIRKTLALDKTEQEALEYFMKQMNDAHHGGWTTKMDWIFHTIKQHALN

| Structure (SMILES) | IC50 [1] | IC50 [2] | IC50 [3] | IC50 [4] | IC50 (MDA-MB-361) | IC50 [5] | inhibition [6] |
| --- | --- | --- | --- | --- | --- | --- | --- |
| COc1ccc(CN2CCC(n3cnc4c(N5CCOCC5)nc(-c5cccc(O)c5)nc43)CC2)cn1 | 55 nM | 306 nM |  |  |  |  |  |
| OCc1cccc(-c2nc(N3CCOCC3)c3ncn(C4CCN(Cc5ccc(F)cc5)CC4)c3n2)c1 | 70 nM | 594 nM |  |  |  |  |  |
| Oc1cccc(-c2nc(N3CCOCC3)c3ncn(C4CCN(Cc5cccnc5)CC4)c3n2)c1 | 66 nM | 583 nM |  |  |  |  |  |
| Oc1cncc(-c2nc(N3CCOCC3)c3ncn(C4CCNCC4)c3n2)c1 | 14 nM | 44 nM |  |  |  |  |  |
| OCc1cccc(-c2nc(N3CCOCC3)c3ncn(C4CCN(Cc5ccccn5)CC4)c3n2)c1 | 65 nM | 776 nM |  |  |  |  |  |
| OCc1cccc(-c2nc(N3CCOCC3)c3ncn(C4CCNCC4)c3n2)c1 | 57 nM | 683 nM |  |  |  |  |  |
| OCc1cccc(-c2nc(N3CCOCC3)c3ncn(C4CCN(c5ccc(F)cc5F)CC4)c3n2)c1 | 44 nM | 640 nM | 2050 nM |  |  |  |  |
| OCc1cccc(-c2nc(N3CCOCC3)c3ncn(C4CCN(Cc5ccc(-c6ccncc6)cc5)CC4)c3n2)c1 | 23 nM | 223 nM |  |  |  |  |  |
| Oc1cccc(-c2nc(N3CCOCC3)c3ncn(C4CCN(Cc5ccccc5)CC4)c3n2)c1 | 75 nM | 10000 nM |  |  |  |  |  |
| CC(=O)N1CCC(n2cnc3c(N4CCOCC4)nc(-c4cccc(CO)c4)nc32)CC1 | 189 nM | 1380 nM |  |  |  |  |  |
| Oc1cccc(-c2nc(N3CCOCC3)c3ncn(C4CCN(Cc5cncc(Cl)c5)CC4)c3n2)c1 | 37 nM | 341 nM | 200 nM |  |  |  |  |
| Oc1cncc(-c2nc(N3CCOCC3)c3ncn(C4CCN(Cc5ccc(Cl)cc5)CC4)c3n2)c1 | 16 nM | 119 nM |  |  |  |  |  |
| Oc1cccc(-c2nc(N3CCOCC3)c3ncn(C4CCN(Cc5ccc(N6CCOCC6)nc5)CC4)c3n2)c1 | 40 nM | 368 nM | 152 nM |  |  |  |  |
| Cc1ccc(CN2CCC(n3cnc4c(N5CCOCC5)nc(-c5cncc(O)c5)nc43)CC2)cc1 | 42 nM | 204 nM |  |  |  |  |  |
| Oc1cccc(-c2nc(N3CCOCC3)c3nc[nH]c3n2)c1 | 150 nM | 2340 nM | 1650 nM |  |  |  |  |
| Oc1cncc(-c2nc(N3CCOCC3)c3nc[nH]c3n2)c1 | 11 nM | 47 nM |  |  |  |  |  |
| OCc1cccc(-c2nc(N3CCOCC3)c3ncn(C4CCN(Cc5ccccc5F)CC4)c3n2)c1 | 42 nM | 1100 nM |  |  |  |  |  |
| CN(C)CCCOc1ccc(CN2CCC(n3cnc4c(N5CCOCC5)nc(-c5cccc(CO)c5)nc43)CC2)cc1 | 16 nM | 265 nM |  | 512 nM | 685 nM | 300 nM | Active |
| Oc1cccc(-c2nc(N3CCOCC3)c3ncn(C4CCNCC4)c3n2)c1 | 64 nM | 133 nM | 950 nM |  |  |  |  |
| Oc1cncc(-c2nc(N3CCOCC3)c3ncn(C4CCN(Cc5ccc(F)nc5)CC4)c3n2)c1 | 94 nM | 61 nM |  |  |  |  |  |
